# Legend:
# Pseudomonas aeruginosa = test: Minimum inhibitory concentration was evaluated in vitro against Pseudomonas aeruginosa UI-18; assay type: functional
# In short: (§1)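 Standard microtitration broth assay against a panel of 10 Gram-positive and Gram-negative organisms. MIC read in µg/mL and averaged over multiple experiments.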
# Providencia rettgeri = test: Minimum inhibitory concentration was evaluated in vitro against Providencia rettgeri M1771; assay type: functional; in short: as §1
# Escherichia coli [1] = test: Antibacterial activity against Escherichia coli Vogel after oral administration in mouse; assay type: functional; conditions: Escherichia coli, po; read-out: PD50
# Escherichia coli [2] = test: Antibacterial activity against Escherichia coli Vogel after subcutaneous administration in mouse; assay type: functional; conditions: Escherichia coli, sc; read-out: PD50
# Streptococcus pyogenes [3] = test: Minimum inhibitory concentration was evaluated in vitro against Streptococcus pyogenes C 203; assay type: functional; in short: as §1
# Streptococcus pyogenes [4] = test: Antibacterial activity measured as mouse protection against Streptococcus pyogenes C 203 after subcutaneous administration; assay type: functional; conditions: for ED50: Streptococcus pyogenes, C 203, sc, read-out: PD50
# Escherichia coli [5] = test: Antibacterial activity in vitro against Escherichia coli Vogel; assay type: functional; in short: as §1
# DNA gyrase = DNA gyrase (Escherichia coli, UniProt P0AES4+P0AES6); test: Inhibition against DNA gyrase; assay type: protein-complex assay
# Enterobacter cloacae = test: Minimum inhibitory concentration in vitro against Enterobacter cloacae MA 2646; assay type: functional
# Streptococcus pyogenes [6] = test: Compounds were evaluated in vivo for antibacterial activity for mouse protection against Streptococcus pyogenes C 203 after oral administration; assay type: functional; conditions: for ED50: Streptococcus pyogenes, C 203, po, read-out: PD50
# Staphylococcus aureus [7] = test: Minimum inhibitory concentration was evaluated in vitro against Staphylococcus aureus UC 76; assay type: functional; in short: as §1
# Klebsiella pneumoniae = test: Minimum inhibitory concentration was evaluated in vitro against Klebsiella pneumoniae MGH2; assay type: functional; in short: as §1
# Streptococcus pneumoniae = test: Minimum inhibitory concentration was evaluated in vitro against Streptococcus pneumoniae SV-1; assay type: functional; in short: as §1
# Staphylococcus aureus [8] = test: Minimum inhibitory concentration was evaluated in vitro against Staphylococcus aureus H 228; assay type: functional; in short: as §1
# Enterococcus faecalis = test: Minimum inhibitory concentration was evaluated in vitro against Enterococcus faecalis MGH-2; assay type: functional; in short: as §1
# Mus musculus = species: Mus musculus; test: Compounds were evaluated for phototoxicity no-effect dose in mouse; assay type: functional
# In short: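 Depilated female CD-1 mice, five per dose plus controls. Animals are dosed orally and then exposed daily to UV-A (320–400 nm) for 3 h, for up to 4 days or until a definite positive response. Redness or erythema relative to controls, read 24 h after irradiation, counts as positive. Reported as the highest dose with no effect (mg/kg).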
# [9] = Clonogenic cytotoxicity against hamster V-79 cells; assay type: functional, Cricetulus griseus, V79
# In short: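 Chinese hamster V-79 cells grown overnight, then drug-treated for 3 h at 37 °C. Medium is replaced with fresh medium and cells are incubated 5 days to allow colony formation. IC50 (µg/mL) is the concentration inhibiting colony formation by 50% relative to control.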
# [10] = Pseudomonas aeruginosa, read-out: MIC
# [11] = Providencia rettgeri, read-out: MIC
# [12] = Streptococcus pyogenes, read-out: MIC
# [13] = Escherichia coli, read-out: MIC
# [14] = Enterobacter cloacae, read-out: MIC
# [15] = Staphylococcus aureus, read-out: MIC
# [16] = Klebsiella pneumoniae, read-out: MIC
# [17] = Streptococcus pneumoniae, read-out: MIC
# [18] = Enterococcus faecalis, read-out: MIC
Structure (SMILES),MIC (Pseudomonas aeruginosa; [10]),MIC (Providencia rettgeri; [11]),ED50 (Escherichia coli [1]),ED50 (Escherichia coli [2]),MIC (Streptococcus pyogenes [3]; [12]),ED50 (Streptococcus pyogenes [4]),MIC (Escherichia coli [5]; [13]),IC50 (DNA gyrase),MIC (Enterobacter cloacae; [14]),ED50 (Streptococcus pyogenes [6]),MIC (Staphylococcus aureus [7]; [15]),MIC (Klebsiella pneumoniae; [16]),MIC (Streptococcus pneumoniae; [17]),MIC (Staphylococcus aureus [8]; [15]),MIC (Enterococcus faecalis; [18]),Dose (Mus musculus),Cytotoxicity [9],other results
CC1(CN)CCN(c2nc3c(cc2F)c(=O)c(C(=O)O)cn3C2CC2)C1 (stereo not given),0.8 µg/mL,0.4 µg/mL,10 mg/kg,2 mg/kg,0.05 µg/mL,2 mg/kg,0.2 µg/mL,13900 nM,0.1 µg/mL,6 mg/kg,0.006 µg/mL,0.1 µg/mL,0.025 µg/mL,0.025 µg/mL,0.05 µg/mL,–,–,–
C[C@H](N)[C@H]1CCN(c2nc3c(cc2F)c(=O)c(C(=O)O)cn3C2CC2)C1,1.6 µg/mL,0.4 µg/mL,–,–,0.05 µg/mL,10 mg/kg,0.05 µg/mL,6940 nM,0.05 µg/mL,28 mg/kg,0.025 µg/mL,0.2 µg/mL,0.05 µg/mL,0.2 µg/mL,0.1 µg/mL,–,–,–
C[C@@H](N)[C@H]1CCN(c2cc3c(cc2F)c(=O)c(C(=O)O)cn3C2CC2)C1,–,–,–,–,–,–,–,20900 nM,–,–,–,–,–,–,–,–,–,MIC (Pseudomonas aeruginosa): 1.6 µg/mL; MIC (Providencia rettgeri): 0.8 µg/mL; MIC (Streptococcus pyogenes [3]): 0.1 µg/mL; PD50 (Streptococcus pyogenes [4]): 3 mg/kg; MIC (Escherichia coli [5]): 0.2 µg/mL; MIC (Enterobacter cloacae): 0.2 µg/mL; PD50 (Streptococcus pyogenes [6]): >100 mg/kg; MIC (Staphylococcus aureus [7]): 0.05 µg/mL; MIC (Klebsiella pneumoniae): 0.4 µg/mL; MIC (Streptococcus pneumoniae): 0.1 µg/mL; MIC (Staphylococcus aureus [8]): 0.4 µg/mL; MIC (Enterococcus faecalis): 0.2 µg/mL
C[C@H](N)[C@H]1CCN(c2cc3c(cc2F)c(=O)c(C(=O)O)cn3C2CC2)C1,1.6 µg/mL,0.8 µg/mL,–,–,0.1 µg/mL,12 mg/kg,0.2 µg/mL,20900 nM,0.2 µg/mL,> 100 mg/kg,0.1 µg/mL,0.4 µg/mL,0.2 µg/mL,0.8 µg/mL,0.4 µg/mL,–,–,–
CCN[C@H](C)[C@H]1CCN(c2c(F)cc3c(=O)c(C(=O)O)cn(C4CC4)c3c2C(F)(F)F)C1 (racemic),6.3 µg/mL,1.6 µg/mL,5 mg/kg,3 mg/kg,0.025 µg/mL,0.5 mg/kg,0.8 µg/mL,1930 nM,0.4 µg/mL,0.7 mg/kg,0.013 µg/mL,1.6 µg/mL,0.013 µg/mL,0.05 µg/mL,0.1 µg/mL,–,–,–
CN[C@H](C)[C@H]1CCN(c2c(F)cc3c(=O)c(C(=O)O)cn(C4CC4)c3c2C(F)(F)F)C1 (mixture of isomers),3.1 µg/mL,0.8 µg/mL,4 mg/kg,2 mg/kg,0.013 µg/mL,0.3 mg/kg,0.4 µg/mL,–,0.4 µg/mL,0.8 mg/kg,0.013 µg/mL,0.8 µg/mL,0.013 µg/mL,0.025 µg/mL,0.1 µg/mL,>100 mg/kg,130 µg/mL,–
CCn1cc(C(=O)O)c(=O)c2cc(F)c(N3CC[C@H]([C@@H](C)N)C3)c(F)c21 (mixture of isomers),0.8 µg/mL,0.2 µg/mL,3 mg/kg,1 mg/kg,0.003 µg/mL,0.4 mg/kg,0.05 µg/mL,–,0.05 µg/mL,1 mg/kg,0.006 µg/mL,0.1 µg/mL,0.003 µg/mL,0.025 µg/mL,0.013 µg/mL,<10 mg/kg,9.8 µg/mL,–
Nc1c(F)c(N2CCC(N)C2)cc2c1c(=O)c(C(=O)O)cn2C1CC1 (stereo not given),0.4 µg/mL,0.1 µg/mL,8 mg/kg,1 mg/kg,0.05 µg/mL,6 mg/kg,0.013 µg/mL,–,0.013 µg/mL,110 mg/kg,0.025 µg/mL,0.025 µg/mL,0.025 µg/mL,0.1 µg/mL,0.1 µg/mL,>300 mg/kg,12 µg/mL,–
NC1CCN(c2cc3c(cc2F)c(=O)c(C(=O)O)cn3C2CC2)C1 (stereo not given),–,–,3 mg/kg,–,0.1 µg/mL,–,–,754 nM,0.025 µg/mL,–,0.025 µg/mL,0.05 µg/mL,–,0.2 µg/mL,0.1 µg/mL,–,–,–
C[C@@H](N)[C@@H]1CCN(c2cc3c(cc2F)c(=O)c(C(=O)O)cn3C2CC2)C1,1.6 µg/mL,0.8 µg/mL,–,–,0.025 µg/mL,2 mg/kg,0.1 µg/mL,2090 nM,0.2 µg/mL,> 100 mg/kg,0.05 µg/mL,0.4 µg/mL,0.025 µg/mL,0.2 µg/mL,0.1 µg/mL,–,–,–
CCN[C@@H](C)[C@@H]1CCN(c2nc3c(cc2F)c(=O)c(C(=O)O)cn3C2CC2)C1 (racemic),1.6 µg/mL,0.8 µg/mL,2 mg/kg,1 mg/kg,–,–,0.1 µg/mL,–,0.1 µg/mL,–,–,0.2 µg/mL,–,0.1 µg/mL,–,<30 mg/kg,130 µg/mL,MIC (Streptococcus pyogenes [3]): 0.05 µg/mL; PD50 (Streptococcus pyogenes [4]): 2 mg/kg; PD50 (Streptococcus pyogenes [6]): 2 mg/kg; MIC (Staphylococcus aureus [7]): 0.025 µg/mL; MIC (Streptococcus pneumoniae): 0.025 µg/mL; MIC (Enterococcus faecalis): 0.05 µg/mL
CNC(C)C1CCN(c2nc3c(cc2F)c(=O)c(C(=O)O)cn3-c2ccc(F)cc2F)C1 (racemic),3.1 µg/mL,1.6 µg/mL,6 mg/kg,2 mg/kg,0.05 µg/mL,1 mg/kg,0.4 µg/mL,–,0.8 µg/mL,4 mg/kg,0.025 µg/mL,0.8 µg/mL,0.025 µg/mL,0.1 µg/mL,0.2 µg/mL,>100 mg/kg,310 µg/mL,–
CC1(CN)CCN(c2cc3c(cc2F)c(=O)c(C(=O)O)cn3C2CC2)C1 (stereo not given),–,0.8 µg/mL,43 mg/kg,3 mg/kg,–,3 mg/kg,–,2780 nM,–,31 mg/kg,0.013 µg/mL,–,–,0.1 µg/mL,–,–,–,–
C[C@@H](N)[C@@H]1CCN(c2nc3c(cc2F)c(=O)c(C(=O)O)cn3C2CC2)C1,0.8 µg/mL,0.4 µg/mL,–,–,0.013 µg/mL,2 mg/kg,0.05 µg/mL,2080 nM,0.05 µg/mL,14 mg/kg,0.006 µg/mL,0.1 µg/mL,0.006 µg/mL,0.05 µg/mL,0.05 µg/mL,–,–,–
CCN[C@H](C)[C@H]1CCN(c2c(F)cc3c(=O)c(C(=O)O)cn(C4CC4)c3c2OC)C1 (racemic),3.1 µg/mL,0.4 µg/mL,5 mg/kg,2 mg/kg,0.006 µg/mL,0.2 mg/kg,0.1 µg/mL,–,0.1 µg/mL,0.5 mg/kg,0.003 µg/mL,0.2 µg/mL,0.006 µg/mL,0.013 µg/mL,0.025 µg/mL,>100 mg/kg,110 µg/mL,–
C[C@@H](N)[C@H]1CCN(c2c(F)c(N)c3c(=O)c(C(=O)O)cn(C4CC4)c3c2F)C1 (racemic),0.4 µg/mL,0.025 µg/mL,2 mg/kg,0.3 mg/kg,0.003 µg/mL,0.1 mg/kg,0.013 µg/mL,–,0.013 µg/mL,0.6 mg/kg,0.003 µg/mL,0.013 µg/mL,0.003 µg/mL,0.003 µg/mL,0.003 µg/mL,<30 mg/kg,<7.8 µg/mL,–
CCNC[C@@H]1CCN(c2c(F)cc3c(=O)c(C(=O)O)cn(CC)c3c2F)C1,1.6 µg/mL,0.2 µg/mL,10 mg/kg,3 mg/kg,0.1 µg/mL,4 mg/kg,0.1 µg/mL,–,0.2 µg/mL,10 mg/kg,0.05 µg/mL,0.1 µg/mL,0.1 µg/mL,0.05 µg/mL,0.1 µg/mL,1.5 mg/kg,190 µg/mL,–
COc1c(N2CCC(N)C2)c(F)cc2c(=O)c(C(=O)O)cn(C3CC3)c12 (stereo not given),0.2 µg/mL,0.1 µg/mL,3 mg/kg,0.4 mg/kg,0.025 µg/mL,3 mg/kg,0.025 µg/mL,–,0.025 µg/mL,10 mg/kg,0.013 µg/mL,0.05 µg/mL,0.025 µg/mL,0.05 µg/mL,0.05 µg/mL,>100 mg/kg,45 µg/mL,–

# — ChEMBL document CHEMBL1126988, “Quinolone antibacterials containing the new 7-[3-(1-aminoethyl)-1- pyrrolidinyl] side chain: the effects of the 1-aminoethyl moiety and its stereochemical configurations on potency and in vivo efficacy” (J Med Chem, 1993)
